The Km is the concentration of substrate that gives half-maximal velocity. By Vmax is commonly meant the rate approached at saturating substrate.

One data set deals with Mus musculus. Put plainly: Induction of DL-norepinephrine-7-3H release from ARS HA(ICR)f outbred Swiss albino mouse heart assessed as remaining level at 10 mg/kg, sc after 2 hrs relative to control. The data set is classed as functional. The conditions noted are these: route subcutaneous. Put shortly:
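Mice (about 20 g) given 1.0 nmol (5 μCi) Norepi-3H iv by tail vein in isotonic NaCl with heparin. Compound 10 mg/kg sc 1 hr later; saline-injected controls. Hearts removed, homogenized in 10 vol 0.4 N HClO4 and centrifuged; tritium in the supernatant counted. Expressed as % of control, mean of duplicate determinations with five mice each.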

The target of data set [1] is T1, Catechol O-methyltransferase (Rattus norvegicus) (UniProt P22734).
T1 sequence (whole entry): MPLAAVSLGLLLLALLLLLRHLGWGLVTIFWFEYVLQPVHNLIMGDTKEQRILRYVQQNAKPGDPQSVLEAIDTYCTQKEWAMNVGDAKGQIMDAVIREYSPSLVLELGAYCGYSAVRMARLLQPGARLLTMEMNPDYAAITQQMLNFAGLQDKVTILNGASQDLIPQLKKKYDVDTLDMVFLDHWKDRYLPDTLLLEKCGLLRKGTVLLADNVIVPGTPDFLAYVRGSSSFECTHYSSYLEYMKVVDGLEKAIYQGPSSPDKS
Put plainly: Competitive inhibition of Sprague-Dawley rat liver COMT assessed as inhibition of methyl group transformation from SAM to DL-epinephrine-7-14C after 10 mins by scintillation spectrophotometric analysis. Put shortly: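 Partially purified rat liver COMT (calcium phosphate stage). SAM 1.0 mM as methyl donor, Epi-14C 0.05 μCi, epinephrine varied 54-404 μM, 10 min, stopped with borate pH 10.0. Radiolabeled metanephrine and paranephrine extracted with toluene-isoamyl alcohol (3:2) and counted. Reciprocal velocity vs reciprocal epinephrine plots give the inhibition pattern; Ki by Cleland's procedure.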

Substrate in data set [2]: CN1Cc2cc(O)c(O)cc2C(C)(C)C1
The experiment in a line: (§1) Activity of Sprague-Dawley rat liver COMT using [14CH3]-SAM as methyl group donor after 10 mins by scintillation spectrophotometric analysis. A digest of the protocol: (§2)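 Rat liver COMT (male Sprague-Dawley, 180-200 g) purified through the calcium phosphate stage, approx 50-fold. Test catechol at 50-500 μM as substrate, SAM 1.0 mM with SAM-14CH3 0.05 μCi, 10 min incubation, stopped with borate buffer pH 10.0. O-methylated product extracted into toluene-isoamyl alcohol (3:2) and counted. Km and Vmax from double-reciprocal plots using Cleland's equations.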

Substrate in data set [3]: CN1CCc2cc(O)c(O)cc2C1
Described as §1. A digest of the protocol: as §2

Substrate in data set [4]: CNC[C@H](O)c1ccc(O)c(O)c1
The data set is described as §1. Put shortly:
as §2

Substrate in data set [5]: Oc1cc2c(cc1O)CNCC2
The data set is described as §1. A digest of the protocol:
as §2

Substrate in data set [6]: CC1CN(C)Cc2cc(O)c(O)cc21
The data set is described as §1. A digest of the protocol:
as §2

Substrate in data set [7]: CC1(C)CNCc2cc(O)c(O)cc21
The data set is described as §1. A digest of the protocol:
as §2

Turning to `Br.CN1Cc2cc(O)c(O)cc2C(C)(C)C1`, the Activity with Mus musculus is reported as 115%. Moreover, the Kis in data set [1] was found to be 187 µM.
Taken in the same sequence, the figures for `Br.CN1CCc2cc(O)c(O)cc2C1` were 104% and 152 µM.
Taken in the same sequence, the figures for `C[N+]1(C)CCc2cc(O)c(O)cc2C1.[Br-]` were 43% and 191 µM.
The corresponding values for `Br.CC1(C)CNCc2cc(O)c(O)cc21` are 103% and 259 µM.
Take `Br.CC1CN(C)Cc2cc(O)c(O)cc21` (centres undefined): the Activity with Mus musculus worked out at 107%. For the same molecule, in data set [1], the Kis came out at 101 µM.
The corresponding values for `Br.Oc1cc2c(cc1O)CNCC2` are 63% and 196 µM.

B1: Catechol O-methyltransferase (Rattus norvegicus), P22734 (protein)
chain: T1 sequence (whole entry)
Turning to B1, the Michaelis constant (Km) in data set [2] was determined as 410 µM; in data set [3], 670 µM; in data set [4], 398 µM; in data set [5], 540 µM; in data set [6], 754 µM; in data set [7], 310 µM. Further, the Vmax in data set [2] came out at 12.1 nmol/mg/min; in data set [3] it was 18.5 nmol/mg/min; in data set [4] it was 19.8 nmol/mg/min; in data set [5] it was 15.5 nmol/mg/min; in data set [6] it was 21.2 nmol/mg/min; in data set [7] it was 17.4 nmol/mg/min.

These data come from ChEMBL document CHEMBL3271951, “Synthesis and biological activity of 2- and 4-substituted 6,7-dihydroxy-1,2,3,4-tetrahydroisoquinolines” (1976).
